Entries after “also recorded” stand apart in the source; their conditions may differ. Values belong to the compound of their own block, whether it stands above or below them.
What was measured:
ERAP1 L733R [1] = molecular target: T1, ERAP1 L733R (Homo sapiens, UniProt Q9NZ08, L733R); experiment: Simple activation assay; assay type: biochemical; details: 100 μM L-AMC, pH 8.0, 25 °C, 5 min
How it was run: (§1)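 ERAP1 enzyme: allotype-1, WT or point mutant, with a C-terminal His6 tag. It was expressed in Sf9 cells by baculovirus and purified by Ni-NTA and gel filtration. Assay: 1.5 µg ml-1 enzyme in 50 mM Tris/HCl pH 8.0, 0.1 M NaCl at 25 °C, with or without 100 µM 7-mer peptide activator. Hydrolysis of 100 µM L-AMC was followed for 5 min by AMC fluorescence (ex 380/em 460 nm), calibrated with AMC standards.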

ERAP1 V737R [2] = molecular target: T2, ERAP1 V737R (Homo sapiens, UniProt Q9NZ08, V737R); experiment: Steady-state kinetics of L-AMC hydrolysis ± 7-mer peptide activator, V737R; assay type: biochemical; details: pH 8.0, 27 °C; for allosteric activation in steady state kinetics: 100 μM peptide, 0–2,000 μM L-AMC
How it was run: (§2)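 Steady-state kinetics used purified His6-tagged ERAP1 (allotype-1, WT or mutant) from baculovirus-infected Sf9 cells at 1.5 µg ml-1. Buffer was 50 mM Tris/HCl pH 8.0, 0.1 M NaCl at 27 °C, with L-AMC at 0–2,000 µM, with or without 100 µM 7-mer peptide. AMC release (ex 380/em 460 nm) was followed for 5 min. Initial rates from three time points (nmoles.min-1.µg-1) were curve-fitted for Vmax, K1/2 and Hill coefficient. Comparisons used Brown-Forsyth one-way ANOVA with Tukey's test.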

ERAP1 V737R [3] = molecular target: T2, ERAP1 V737R; experiment: Simple activation assay; assay type: biochemical; details: 100 μM L-AMC, pH 8.0, 25 °C, 5 min
How it was run: as §1

ERAP1 F803R [4] = molecular target: T3, ERAP1 F803R (Homo sapiens, UniProt Q9NZ08, F803R); experiment: Steady-state kinetics of L-AMC hydrolysis ± 7-mer peptide activator, F803R; assay type: biochemical; details: pH 8.0, 27 °C
How it was run: as §2

ERAP1 L734R [5] = experiment: Steady-state kinetics of L-AMC hydrolysis ± 7-mer peptide activator, L734R; assay type: biochemical, human; details: pH 8.0, 27 °C
How it was run: as §2

ERAP1 I681R [6] = molecular target: T4, ERAP1 I681R (Homo sapiens, UniProt Q9NZ08, I681R); experiment: Simple activation assay; assay type: biochemical; details: 100 μM L-AMC, pH 8.0, 25 °C, 5 min
How it was run: as §1

ERAP1 L733R [7] = molecular target: T1, ERAP1 L733R; experiment: Steady-state kinetics of L-AMC hydrolysis ± 7-mer peptide activator, L733R; assay type: biochemical; details: pH 8.0, 27 °C
How it was run: as §2

ERAP1 WT [8] = experiment: Simple activation assay; assay type: biochemical, human; details: 100 μM L-AMC, pH 8.0, 25 °C, 5 min; for activation of L-AMC hydrolysis over basal level: 100 μM peptide
How it was run: as §1

ERAP1 F803R [9] = experiment: Simple activation assay; assay type: biochemical, human; details: 100 μM L-AMC, pH 8.0, 25 °C, 5 min; for activation of L-AMC hydrolysis over basal level: 100 μM peptide
How it was run: as §1

ERAP1 I681R [10] = molecular target: T4, ERAP1 I681R; experiment: Steady-state kinetics of L-AMC hydrolysis ± 7-mer peptide activator, I681R; assay type: biochemical; details: pH 8.0, 27 °C
How it was run: as §2

ERAP1 WT [11] = experiment: Steady-state kinetics of L-AMC hydrolysis ± 7-mer peptide activator, ERAP1 WT; assay type: biochemical, human; details: pH 8.0, 27 °C
How it was run: as §2

ERAP1 L734R [12] = experiment: Simple activation assay; assay type: biochemical, human; details: 100 μM L-AMC, pH 8.0, 25 °C, 5 min
How it was run: as §1

ERAP1 I681R [13] = molecular target: T4, ERAP1 I681R; experiment: Allosteric activation of L-AMC hydrolysis, varying peptide effector, I681R; assay type: biochemical; details: 0–2,000 μM peptide, 100 μM L-AMC, 27 °C, three independent repeats
How it was run: (§3)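 Recombinant human ERAP1 (allotype-1, WT or Arg point mutant) carrying a C-terminal His6 tag, expressed in baculovirus-infected Sf9 cells and purified by Ni-NTA then gel filtration (full-length peak). 1.5 µg/ml enzyme with 100 µM L-AMC and 7-mer peptide activator varied 0–2,000 µM, in 50 mM Tris/HCl pH 8.0, 0.1 M NaCl, 27 °C, 5 min. AMC fluorescence read at ex 380/em 460 nm against AMC standards. Vmax and AC50 fitted to Michaelis-Menten.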

ERAP1 WT [14] = experiment: Allosteric activation of L-AMC hydrolysis, varying peptide effector, ERAP1 WT; assay type: biochemical, human; details: 0–2,000 μM peptide, 100 μM L-AMC, 27 °C, three independent repeats
How it was run: as §3

ERAP1 L734R [15] = molecular target: ERAP1 L734R (Homo sapiens, UniProt Q9NZ08, L734R); experiment: Allosteric activation of L-AMC hydrolysis, varying peptide effector, L734R; assay type: biochemical; details: 0–2,000 μM peptide, 100 μM L-AMC, 27 °C, three independent repeats
How it was run: as §3

ERAP1 V737R [16] = molecular target: T2, ERAP1 V737R; experiment: Allosteric activation of L-AMC hydrolysis, varying peptide effector, V737R; assay type: biochemical; details: 0–2,000 μM peptide, 100 μM L-AMC, 27 °C, three independent repeats
How it was run: as §3

ERAP1 L733R [17] = molecular target: T1, ERAP1 L733R; experiment: Allosteric activation of L-AMC hydrolysis, varying peptide effector, L733R; assay type: biochemical; details: 0–2,000 μM peptide, 100 μM L-AMC, 27 °C, three independent repeats
How it was run: as §3

ERAP1 F803R [18] = molecular target: T3, ERAP1 F803R; experiment: Allosteric activation of L-AMC hydrolysis, varying peptide effector, F803R; assay type: biochemical; details: 0–2,000 μM peptide, 100 μM L-AMC, 27 °C, three independent repeats
How it was run: as §3

ERAP1 WT [19] = experiment: N-terminal peptide trimming, LC-MS/MS, ERAP1 WT; assay type: biochemical, human; details: from 11-mer KL1, pH 7.8, 30 °C, two independent experiments
ERAP1 F803R [20] = molecular target: ERAP1 F803R (Homo sapiens, UniProt Q9NZ08, F803R/R127P); experiment: N-terminal peptide trimming, LC-MS/MS, F803R; assay type: biochemical; details: from 11-mer KL1, pH 7.8, 30 °C, two independent experiments
ERAP1 = details: cited from earlier work
ERAP1 WT and variants = assay type: biochemical, human; details: 100 μM peptide; most enzyme variants; 0–2,000 μM L-AMC; pH 8.0; 27 °C
How it was run: as §2

[21] = no peptide activator, three independent repeats
[22] = 1.5 μg/ml enzyme, 50 mM Tris/HCl pH 8.0, 0.1 M NaCl, 5 min
[23] = read-out: AC50 (half maximal activation concentration), pH 8.0
[24] = 100 μM peptide, relative to wildtype
[25] = 100 μM peptide, 0–2,000 μM L-AMC

T1 sequence (Q9NZ08 whole entry L733R): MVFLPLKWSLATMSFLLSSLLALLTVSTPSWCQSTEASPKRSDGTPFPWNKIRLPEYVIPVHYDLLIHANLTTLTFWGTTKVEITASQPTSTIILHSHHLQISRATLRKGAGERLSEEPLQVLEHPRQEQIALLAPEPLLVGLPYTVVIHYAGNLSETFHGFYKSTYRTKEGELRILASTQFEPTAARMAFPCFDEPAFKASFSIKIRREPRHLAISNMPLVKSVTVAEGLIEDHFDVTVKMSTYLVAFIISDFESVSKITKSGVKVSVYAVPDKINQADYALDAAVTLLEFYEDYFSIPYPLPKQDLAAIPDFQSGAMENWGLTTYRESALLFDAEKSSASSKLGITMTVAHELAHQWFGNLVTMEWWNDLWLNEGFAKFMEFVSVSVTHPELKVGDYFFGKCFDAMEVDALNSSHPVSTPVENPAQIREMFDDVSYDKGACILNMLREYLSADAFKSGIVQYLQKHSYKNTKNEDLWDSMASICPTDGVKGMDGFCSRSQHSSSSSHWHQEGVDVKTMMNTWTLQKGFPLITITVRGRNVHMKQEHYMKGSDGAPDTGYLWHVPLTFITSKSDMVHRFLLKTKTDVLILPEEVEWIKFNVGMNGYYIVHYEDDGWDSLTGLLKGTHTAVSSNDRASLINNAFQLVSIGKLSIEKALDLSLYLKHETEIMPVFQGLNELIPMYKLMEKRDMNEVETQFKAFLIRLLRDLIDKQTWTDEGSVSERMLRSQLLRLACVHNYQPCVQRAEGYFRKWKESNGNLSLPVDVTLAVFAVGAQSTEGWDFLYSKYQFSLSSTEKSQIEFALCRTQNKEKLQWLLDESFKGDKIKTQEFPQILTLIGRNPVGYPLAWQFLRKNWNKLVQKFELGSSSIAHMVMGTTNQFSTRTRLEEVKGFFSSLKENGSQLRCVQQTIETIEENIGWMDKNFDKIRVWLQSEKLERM
T3 sequence (Q9NZ08 whole entry F803R): as the sequence (Q9NZ08 whole entry L733R) above, with R733L, F803R counted along it
T2 sequence (Q9NZ08 whole entry V737R): as the sequence (Q9NZ08 whole entry L733R) above, with R733L, V737R counted along it
T4 sequence (Q9NZ08 whole entry I681R): as the sequence (Q9NZ08 whole entry L733R) above, with I681R, R733L counted along it
Sequence of ERAP1 L734R (Homo sapiens, UniProt Q9NZ08, L734R) (Q9NZ08 whole entry L734R): as the sequence (Q9NZ08 whole entry L733R) above, with R733L, L734R counted along it
Sequence of ERAP1 F803R (Homo sapiens, UniProt Q9NZ08, F803R/R127P) (Q9NZ08 whole entry R127P/F803R): as the sequence (Q9NZ08 whole entry L733R) above, with R127P, R733L, F803R counted along it

Compound: LESIINFEKL [KL2]
time after which the amount of 10-mer product began to decrease (ERAP1 WT [19]): > 10 min | time after which the amount of 10-mer product began to decrease (ERAP1 F803R [20]): > 10 min

Compound: QLESIINFEKL [KL1]
processing by ERAP1 (ERAP1): efficiently processed by ERAP1

Compound: IINFEKE
activation of L-AMC hydrolysis over basal level (ERAP1 L733R [1]; 100 μM peptide): not activated significantly above their basal levels; also recorded: did not show significant difference from their respective basal activity | allosteric activation in steady state kinetics (ERAP1 V737R [2]): significantly activated; also recorded: not a very effective activator | activation of L-AMC hydrolysis above basal activity (ERAP1 V737R [3]; 100 μM peptide): ~ 30% | activation of L-AMC hydrolysis over basal level (ERAP1 V737R [3]; 100 μM peptide): slight but significant activation | activation of L-AMC hydrolysis over basal level (ERAP1 I681R [6]; 100 μM peptide): not activated significantly above their basal levels | activation of L-AMC hydrolysis over basal level (ERAP1 WT [8]): not activated significantly above their basal levels; also recorded: did not show significant difference from their respective basal activity | activation of L-AMC hydrolysis over basal level (ERAP1 F803R [9]): not activated significantly above their basal levels; also recorded: did not show significant difference from their respective basal activity | change of sigmoidal curves, h values, or Vmax (ERAP1 WT and variants): did not change much the sigmoidal curves | activation of L-AMC hydrolysis over basal level (ERAP1 L734R [12]; 100 μM peptide): not activated significantly above their basal levels

The next lines start with results.

basal L-AMC hydrolysis (ERAP1 L733R [1]; no peptide): low but detectable basal level | Hill coef. (h) (ERAP1 V737R [2]; [21]): 1.9 | K1/2 (half-Vmax concentration of L-AMC) (ERAP1 V737R [2]; [21]): 0.52 ± 0.09 mM | basal L-AMC hydrolysis (ERAP1 V737R [3]; no peptide): low but detectable basal level | K1/2 (half-Vmax concentration of L-AMC) (ERAP1 F803R [4]; [21]): 0.39 ± 0.06 mM | Hill coef. (h) (ERAP1 L733R [7]; [21]): 1.5 | K1/2 (half-Vmax concentration of L-AMC) (ERAP1 L733R [7]; [21]): 0.19 ± 0.03 mM | Hill coef. (h) (ERAP1 I681R [10]; [21]): 1.8 | K1/2 (half-Vmax concentration of L-AMC) (ERAP1 I681R [10]; [21]): 0.23 ± 0.04 mM
Compound: Cc1cc(=O)oc2cc(NC(=O)[C@@H](N)CC(C)C)ccc12 [L-AMC, leucine-7-amido-4-methyl-coumarin, reference compound]
Hill coef. (h) (ERAP1 L734R [5]; [21]): 1.3 | K1/2 (half-Vmax concentration of L-AMC) (ERAP1 L734R [5]; [21]): 0.33 ± 0.09 mM | basal L-AMC hydrolysis (ERAP1 I681R [6]; no peptide): low but detectable basal level; also recorded: higher than the other mutant enzymes and the WT enzyme | basal L-AMC hydrolysis (ERAP1 WT [8]; no peptide): low but detectable basal level | basal L-AMC hydrolysis (ERAP1 F803R [9]; no peptide): low but detectable basal level | Hill coef. (h) (ERAP1 WT [11]; [21]): 2.6 | K1/2 (half-Vmax concentration of L-AMC) (ERAP1 WT [11]; [21]): 0.38 ± 0.05 mM | basal L-AMC hydrolysis (ERAP1 L734R [12]; no peptide): low but detectable basal level; also recorded: higher than the other mutant enzymes and the WT enzyme

Vmax of L-AMC hydrolysis, peptide activator varied (ERAP1 I681R [13]; [22]): 175 ± 54 nmol/min/µg | AC50 (ERAP1 I681R [13]; [23]): 1460 ± 840 µM | allosteric activation compared to wildtype enzyme (ERAP1 L733R [1]; [24]): ~50% | allosteric activation in steady state kinetics (ERAP1 V737R [2]): significant or dramatic increase of Vmax | Vmax of L-AMC hydrolysis, peptide activator varied (ERAP1 L734R [15]; [22]): 112 ± 8 nmol/min/µg | AC50 (ERAP1 L734R [15]; [23]): 580 ± 120 µM | Vmax of L-AMC hydrolysis, peptide activator varied (ERAP1 V737R [16]; [22]): 62 ± 7 nmol/min/µg | AC50 (ERAP1 V737R [16]; [23]): 590 ± 170 µM | allosteric activation compared to wildtype enzyme (ERAP1 I681R [6]; [24]): about 75% | allosteric activation in steady state kinetics (ERAP1 L733R [7]; [25]): significant or dramatic increase of Vmax | Vmax of L-AMC hydrolysis, peptide activator varied (ERAP1 L733R [17]; [22]): 211 ± 10 nmol/min/µg | AC50 (ERAP1 L733R [17]; [23]): 440 ± 60 µM | Vmax of L-AMC hydrolysis, peptide activator varied (ERAP1 F803R [18]; [22]): 217 ± 9 nmol/min/µg | AC50 (ERAP1 F803R [18]; [23]): 170 ± 30 µM | allosteric activation in steady state kinetics (ERAP1 I681R [10]; [25]): significant or dramatic increase of Vmax | allosteric activation compared to wildtype enzyme (ERAP1 L734R [12]; [24]): ~55%
Compound: IINFEKL
Vmax of L-AMC hydrolysis, peptide activator varied (ERAP1 WT [14]; [22]): 241 ± 6 nmol/min/µg | AC50 (ERAP1 WT [14]; [23]): 80 ± 10 µM | activation of L-AMC hydrolysis over basal level (ERAP1 V737R [3]; 100 μM peptide): lowest activity in the presence of IINFEKL peptide and with the smallest activation from its basal activity | allosteric activation in steady state kinetics (ERAP1 F803R [4]; [25]): significant or dramatic increase of Vmax; also recorded: effective allosteric activator | allosteric activation in steady state kinetics (ERAP1 L734R [5]; [25]): significant or dramatic increase of Vmax | activation of L-AMC hydrolysis over basal level (ERAP1 WT [8]): significant increase | activation of L-AMC hydrolysis over basal level (ERAP1 F803R [9]): significant increase | allosteric activation in steady state kinetics (ERAP1 WT [11]; [25]): significant or dramatic increase of Vmax; also recorded: effective allosteric activator

Reference: article PMC10841542 (Immunology, 2023)
